TRPC6 inh: blocks the mouse TRPC6 cation channel. Q61143. HEK293-TRPC6, membrane potential dye, ACh-evoked depolarization; stronger effect = lower value. B-score at 10 µM. hit rate 1.1% among 310,000;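 active means B-score under library mean minus 3 SD, initial fluorescence not abnormally high, positive integrated signal ratio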;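 further: B-score derived from integrated fluorescence ratio over the kinetic read; more negative B-score means stronger inhibition of depolarization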
TRPC4 PAM: allosterically enhances the mouse TRPC4 cation channel. Q9QUQ5. HEK293 TRPC4beta/mu-opioid, DAMGO EC20, Fluo-4 Ca2+ flux; stronger effect = higher value. B-score at 10 µM. hit rate 0.42% among 310,000;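 active means B-score of calcium response area above 5 SD of library B-scores, with initial fluorescence ratio within 5 SD of library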;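 further: B-score of integrated fluorescence ratio over time as area under calcium response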
Target sequence (Q9QUQ5 whole entry, looked up): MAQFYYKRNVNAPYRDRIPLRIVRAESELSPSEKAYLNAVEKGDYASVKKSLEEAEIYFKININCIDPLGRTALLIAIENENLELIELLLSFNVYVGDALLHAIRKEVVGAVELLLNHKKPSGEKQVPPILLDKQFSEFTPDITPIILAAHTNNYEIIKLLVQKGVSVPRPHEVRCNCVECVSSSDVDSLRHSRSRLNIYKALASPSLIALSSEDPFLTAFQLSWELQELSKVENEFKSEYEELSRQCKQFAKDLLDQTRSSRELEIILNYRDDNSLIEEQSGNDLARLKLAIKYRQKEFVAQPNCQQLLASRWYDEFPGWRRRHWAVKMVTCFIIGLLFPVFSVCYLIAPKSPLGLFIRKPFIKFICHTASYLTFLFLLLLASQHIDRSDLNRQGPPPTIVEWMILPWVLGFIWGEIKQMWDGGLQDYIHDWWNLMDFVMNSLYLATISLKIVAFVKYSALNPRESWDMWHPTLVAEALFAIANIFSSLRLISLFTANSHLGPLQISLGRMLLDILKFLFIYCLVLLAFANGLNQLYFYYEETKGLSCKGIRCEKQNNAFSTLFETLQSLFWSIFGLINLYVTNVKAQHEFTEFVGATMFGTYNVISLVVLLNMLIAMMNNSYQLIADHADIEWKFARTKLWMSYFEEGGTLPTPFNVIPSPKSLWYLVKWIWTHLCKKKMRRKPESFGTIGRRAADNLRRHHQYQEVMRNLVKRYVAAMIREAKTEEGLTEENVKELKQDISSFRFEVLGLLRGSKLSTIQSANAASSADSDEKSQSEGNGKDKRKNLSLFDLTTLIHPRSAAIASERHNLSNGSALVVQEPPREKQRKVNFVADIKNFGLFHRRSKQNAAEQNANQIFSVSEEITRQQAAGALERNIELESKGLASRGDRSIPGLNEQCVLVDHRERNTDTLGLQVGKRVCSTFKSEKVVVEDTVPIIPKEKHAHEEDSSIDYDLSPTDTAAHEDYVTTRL
TRPC4 block: TRPC4 (mouse) channel inhibition | B-score at 10 µM | Q9QUQ5 | HEK293 TRPC4beta/mu-opioid, DAMGO-evoked Fluo4 calcium flux; stronger effect = lower value | hit rate 0.39% among 300,000;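 active means B-score over 3 SD under the library average, no early fluorescence shift, positive overall ratio signal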
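System: stable TRPC4beta/mu-opioid receptor HEK293 cells; Dosing: single-point compound dosing; Measured by: Fluo4 Ca2+ flux fluorescence; Read-out basis: per-well B score of integrated baseline-normalized Fluo4 ratio.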
TRPC6 activator: activators of mouse TRPC6 channel; AID 2550; B-score at 10 µM; hit rate 0.13% among 310,000; HEK293-TRPC6 membrane potential dye fluorescence; stronger effect = higher value;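 active means B-score of the integrated fluorescence ratio above library mean plus 3 SD, and starting fluorescence ratio within library mean plus 5 SD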;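 further: higher score means more depolarization so channel activation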
TRPC4 agonist: TRPC4 (mouse) channel activation | HEK293 TRPC4beta/mu-opioid, Fluo4 calcium fluorescence; stronger effect = higher value | hit rate 0.49% among 310,000 | Q9QUQ5 | B-score at 10 µM;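 active means B-score above 5 SD of library B-scores, and initial fluorescence ratio not above library mean plus 5 SD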;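 further: positive B-score marks a calcium rise read as TRPC4 activation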
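Test system: HEK293 cells stably co-expressing mouse TRPC4beta and mu-opioid receptor | Schedule: Fluo4 dye loading 45 min at room temperature, 110 s recording | Measured by: Kinetic Fluo4 calcium fluorescence, 5 s baseline at 1 Hz | Evaluation: B score of integrated ratio | Controls: Buffer (low) and maximal DAMGO (high)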
Numbers without * were called inactive; i = inactive. An excerpt weighted towards active compounds, which were near 2.3% of everything screened.

SMILES	TRPC6 inh	TRPC4 PAM	TRPC4 block	TRPC6 activator	TRPC4 agonist
O=C(Cc1ccc(S(=O)(=O)N2CCOCC2)s1)N1CCN(c2cccc(C(F)(F)F)c2)CC1	i	i	i	i	i
Cc1ccc(NC(=O)CCN2CCC(Cc3ccccc3)CC2)cc1	i	i	i	i	96*
CC(CN1CCCCC1)NC(=O)c1cccs1 (stereo not given)	i	i	i	i	i
COc1cc(/C=C2\C(=O)N(c3ccc(NC(C)=O)cc3)N=C2c2ccccc2)ccc1O	i	15*	i	i	i
COc1ccc(Br)cc1CN1CCC(N2CCCC2)CC1	i	17*	i	i	i
Cc1cc(C)c(C)c(S(=O)(=O)NCc2ccco2)c1C	i	26*	i	i	i
Cn1c(=O)c2c(ncn2CC(=O)OCC(=O)Nc2ccc(Cl)cc2)n(C)c1=O	i	i	i	i	i
CCOCCCn1c(=S)[nH]c2cc(C(=O)NCCCN(CC)CC)ccc2c1=O	i	24*	i	i	i
CCN(CC)CCN1C(=O)C2C(C(=O)Nc3cc(C)cc(C)c3)C3C=CC2(O3)C1C(=O)NC1CCCCC1 (stereo not given)	i	i	i	i	47*
c1ccc(C2(CN3CCNC[C@H]3Cc3cccc4ccccc34)CC2)cc1	i	i	i	i	84*
O=C(CCCN1C(=O)c2cccc3cccc(c23)C1=O)N1CCN(c2ccccc2)CC1	i	i	i	i	i
O=C(Nc1ccc(N2CCCC2)cc1)c1ccc(Br)o1	i	i	i	i	i
CCn1c(CN2CCN(C(c3ccccc3)c3ccccc3)CC2)nc2c1c(=O)n(C)c(=O)n2C	i	17*	i	i	i
Cc1cc2[nH]c3ccccc3c2c(C)n1	i	i	-7*	i	i
CCCCN1C(=O)/C(=C2\SC(N3CCCCC3)=NC2=O)c2ccccc21	i	i	i	i	i
CCc1cc(=O)oc2c3c(cc(OCC(=O)NCCCn4ccnc4)c12)OC(C)(C)CC3	i	i	i	i	i
CCOC(=O)c1[nH]c2ccc(Br)cc2c1NC(=O)CCN1CCCC(C)(C)C1	i	i	i	i	i
CCCCNC(=O)/C(C#N)=C/c1ccc(F)cc1F	i	27*	i	i	i
CCOc1cc(/C=C2\CN(CC)C/C(=C\c3ccc(O)c(OCC)c3)C2=O)ccc1O	i	17*	i	i	i
CCOC(=O)CC(NC(=O)c1cc2cc(Br)ccc2oc1=O)c1cccc([N+](=O)[O-])c1 (stereo not given)	i	26*	i	i	i
Cc1ccc(OCCN2C(=O)NC3(CCc4ccccc4C3)C2=O)cc1 (stereo not given)	i	i	i	i	i
COc1ccc(C(=O)NCC(c2ccco2)N2CCc3ccccc32)c(OC)c1 (stereo not given)	i	10*	i	i	i
CC1(c2ccc(NC(=O)c3ccccc3F)cc2)CC1(Cl)Cl (stereo not given)	i	i	i	i	i
CC1CCc2c(sc(/N=C/N(C)C)c2C#N)C1 (stereo not given)	i	i	-6*	i	i
COc1cc(NC(C)CCCN)c2ncccc2c1Oc1ccccc1 (stereo not given)	i	i	i	i	83*
SMILES	TRPC6 inh	TRPC4 PAM	TRPC4 block	TRPC6 activator	TRPC4 agonist
NC(=O)c1ccccc1NC(=O)c1ccccc1Cl	i	i	i	i	i
COC(=O)C1=C(C)N(Cc2ccccc2)C(=S)N[C@H]1c1cccc(F)c1	i	i	-5*	i	i
CC/C(=C/c1sc2ccccc2[n+]1CC)SC	i	i	i	i	i
S=c1[nH]nc(-c2cc3c(s2)-c2ccccc2CC3)o1	i	i	-6*	i	i
O=C(NCc1ccco1)/C(=C\c1cccs1)NC(=O)c1ccco1	i	i	i	i	i
Cc1ccccc1C(=O)NNC(=S)NC(=O)COc1ccccc1	i	i	i	i	177*

Source: PubChem
